From ChEMBL document CHEMBL1145787, “Synthesis and structure-activity relationship of N-substituted 4-arylsulfonylpiperidine-4-hydroxamic acids as novel, orally active matrix metalloproteinase inhibitors for the treatment of osteoarthritis” (J Med Chem, 2003)

How the values were obtained:
[1] = biological target: Matrix metalloproteinase-9 (Homo sapiens, UniProt P14780); test: In vitro inhibitory activity against matrix metalloprotease-9.
[2] = biological target: T1, Disintegrin and metalloproteinase domain-containing protein 17 (Homo sapiens, UniProt P78536); test: Inhibition of Tumor necrosis factor alpha converting enzyme (TACE) at 10 uM
T1 sequence (P78536 whole entry, the tested form may be a part): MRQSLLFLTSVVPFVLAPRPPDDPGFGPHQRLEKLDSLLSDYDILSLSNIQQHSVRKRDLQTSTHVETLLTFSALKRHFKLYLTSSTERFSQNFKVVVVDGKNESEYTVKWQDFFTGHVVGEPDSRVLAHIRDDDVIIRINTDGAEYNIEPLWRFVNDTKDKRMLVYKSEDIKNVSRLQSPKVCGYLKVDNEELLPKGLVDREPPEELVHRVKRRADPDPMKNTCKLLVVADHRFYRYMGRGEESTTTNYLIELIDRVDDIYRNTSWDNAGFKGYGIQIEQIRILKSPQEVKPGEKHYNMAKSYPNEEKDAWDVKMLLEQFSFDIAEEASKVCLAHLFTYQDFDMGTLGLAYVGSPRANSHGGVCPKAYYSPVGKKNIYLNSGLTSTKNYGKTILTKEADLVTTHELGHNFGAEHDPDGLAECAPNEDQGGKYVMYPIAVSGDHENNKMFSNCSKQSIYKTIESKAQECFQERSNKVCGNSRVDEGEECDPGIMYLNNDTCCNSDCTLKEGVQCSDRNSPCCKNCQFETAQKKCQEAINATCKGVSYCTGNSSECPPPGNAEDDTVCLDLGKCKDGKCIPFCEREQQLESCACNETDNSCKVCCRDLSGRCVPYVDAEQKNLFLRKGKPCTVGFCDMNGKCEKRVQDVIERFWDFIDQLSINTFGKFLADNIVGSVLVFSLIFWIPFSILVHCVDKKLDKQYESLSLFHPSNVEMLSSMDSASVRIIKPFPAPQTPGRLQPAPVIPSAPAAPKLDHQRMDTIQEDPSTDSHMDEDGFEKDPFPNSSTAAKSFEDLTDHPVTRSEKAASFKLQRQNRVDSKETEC
In short: (§1)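 Dose–response curves were not generated when inhibition was below 60% at 10 μM.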

[3] = biological target: Collagenase 3 (Homo sapiens, UniProt P45452)
[4] = In vivo inhibitory activity against Matrix metalloprotease enzyme by dialysis implant assay, value is relative to activity of CGS-27023 (51+/-3) at 25 mg/kg. po; assay type: functional
[5] = biological target: T2, Interstitial collagenase (Homo sapiens, UniProt P03956); test: In vitro inhibitory activity against matrix metalloprotease-1
T2 sequence (P03956 whole entry): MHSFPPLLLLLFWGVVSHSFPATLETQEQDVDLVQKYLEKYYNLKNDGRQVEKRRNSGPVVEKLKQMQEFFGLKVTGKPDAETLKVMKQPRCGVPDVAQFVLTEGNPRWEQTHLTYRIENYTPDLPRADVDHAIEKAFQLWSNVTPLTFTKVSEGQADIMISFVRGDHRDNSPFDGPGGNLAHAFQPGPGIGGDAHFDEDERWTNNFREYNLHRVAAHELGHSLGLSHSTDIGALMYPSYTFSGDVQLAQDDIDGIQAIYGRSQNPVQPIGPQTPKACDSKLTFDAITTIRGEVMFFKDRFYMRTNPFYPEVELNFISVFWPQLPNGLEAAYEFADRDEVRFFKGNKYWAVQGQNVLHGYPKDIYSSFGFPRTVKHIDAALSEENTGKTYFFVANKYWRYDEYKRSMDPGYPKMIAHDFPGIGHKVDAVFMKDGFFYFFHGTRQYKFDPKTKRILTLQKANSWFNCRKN

[6] = In vivo inhibitory activity against Matrix metalloprotease enzyme by dialysis implant assay, value are relative to activity of CGS-27023 (73+/-4) at 25 mg/kg. po; assay type: functional
[7] = biological target: T1, Disintegrin and metalloproteinase domain-containing protein 17; test: In vitro inhibitory activity against tumor necrosis factor alpha converting enzyme (TACE).
[8] = In vivo inhibitory activity against Matrix metalloprotease enzyme by dialysis implant assay, value is relative to activity of CGS-27023 (54+/-2) at 25 mg/kg. po; assay type: functional
[9] = In vivo inhibition of Matrix metalloprotease enzyme by Sponge-wrapped cartilage assay, value is relative to activity of RS-130830 (27+/-3) at 10 mg/kg. po. bid; assay type: functional
[10] = In vivo inhibitory activity against Matrix metalloprotease enzyme by dialysis implant assay, value is relative to activity of CGS-27023 (64+/-2) at 25 mg/kg. po; assay type: functional
[11] = In vivo inhibitory activity against Matrix metalloprotease enzyme by dialysis implant assay, value are relative to activity of CGS-27023 (64+/-3) at 25 mg/kg. po; assay type: functional
[12] = In vivo inhibitory activity against Matrix metalloprotease enzyme by dialysis implant assay, value is relative to activity of CGS-27023 (62+/-5) at 25 mg/kg. po; assay type: functional
[13] = In vivo inhibitory activity against Matrix metalloprotease enzyme by dialysis implant assay, value is relative to activity of CGS-27023 (74+/-2) at 25 mg/kg. po; assay type: functional
[14] = In vivo inhibition of Matrix metalloprotease enzyme by Sponge-wrapped cartilage assay, value are relative to activity of CGS-27023 (33+/-2) at 25 mg/kg. po. bid; assay type: functional
[15] = In vivo inhibitory activity against Matrix metalloprotease enzyme by dialysis implant assay, value is relative to activity of CGS-27023 (76+/-3) at 25 mg/kg. po; assay type: functional
[16] = In vivo inhibitory activity against Matrix metalloprotease enzyme by dialysis implant assay, value is relative to activity of CGS-27023 (60+/-2) at 25 mg/kg. po; assay type: functional
[17] = system: Rattus norvegicus; test: In vivo inhibition of by Matrix metalloprotease enzyme Sponge-wrapped cartilage assay at 5 mg/kg. po. bid; assay type: functional
[18] = system: Oryctolagus cuniculus; test: Effect of compound on cartilage in surgically induced osteoarthritis (OA) model in rabbit at 25 mg/kg; assay type: functional
In short: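 Rabbits had anterior cruciate ligament transection plus meniscectomy in one knee, with sham surgery on the contralateral knee. From day 10 after surgery, groups of 12 were dosed once daily by oral gavage with vehicle, test compound or the RS-130830 reference for 4 weeks. Knee joints were then collected and scored for gross pathological changes by blinded investigators.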

[19] = In vivo inhibition of Matrix metalloprotease enzyme by Sponge-wrapped cartilage assay, value is relative to activity of RS-130830 (23+/-3) at 10 mg/kg. po. bid; assay type: functional
[20] = In vivo inhibitory activity against Matrix metalloprotease enzyme by dialysis implant assay, value is relative to activity of CGS-27023 (61+/-3) at 25 mg/kg. po; assay type: functional
[21] = biological target: T3, Interstitial collagenase (Homo sapiens) (UniProt P03956); test: Inhibition of Matrix metalloprotease-1 at 10 uM; in short: as §1
T3 sequence (whole entry): T2 sequence (P03956 whole entry)

[22] = In vivo inhibitory activity against Matrix metalloprotease enzyme by dialysis implant assay, value is relative to activity of CGS-27023 (60+/-3) at 25 mg/kg. po; assay type: functional
[23] = In vivo inhibitory activity against Matrix metalloprotease enzyme by dialysis implant assay, value is relative to activity of CGS-27023 (68+/5-) at 25 mg/kg. po; assay type: functional
[24] = In vivo inhibitory activity against Matrix metalloprotease enzyme by dialysis implant assay, value is relative to activity of CGS-27023 (75+/-2) at 25 mg/kg. po; assay type: functional
[25] = In vivo inhibition of Matrix metalloprotease enzyme by Sponge-wrapped cartilage assay, compared to activity of RS-130830 (20+/-2) at 5 mg/kg. po. bid; assay type: functional
[26] = In vivo inhibition of Matrix metalloprotease enzyme by Sponge-wrapped cartilage assay, value is relative to activity of RS-130830 (40+/-3) at 10 mg/kg. po. bid; assay type: functional
[27] = In vivo inhibition of Matrix metalloprotease enzyme by Sponge-wrapped cartilage assay, compared to activity of RS-130830 (inactive) at 5 mg/kg. po. qd; assay type: functional
[28] = In vivo inhibitory activity against Matrix metalloprotease enzyme by dialysis implant assay, value are relative to activity of CGS-27023 (67+/-3) at 25 mg/kg. po; assay type: functional
[29] = In vivo inhibition of Matrix metalloprotease enzyme by Sponge-wrapped cartilage assay, value is relative to activity of CGS-27023 (39+/-3) at 25 mg/kg. po. bid; assay type: functional
[30] = In vivo inhibitory activity against Matrix metalloprotease enzyme by dialysis implant assay, value is relative to activity of CGS-27023 (42+/-2) at 25 mg/kg. po; assay type: functional
[31] = In vivo inhibition of Matrix metalloprotease enzyme by Sponge-wrapped cartilage assay, value are relative to activity of RS-130830 (27+/-3) at 10 mg/kg. po. bid; assay type: functional

Matrix metalloproteinase-9, sequence (P14780 whole entry, the tested form may be a part): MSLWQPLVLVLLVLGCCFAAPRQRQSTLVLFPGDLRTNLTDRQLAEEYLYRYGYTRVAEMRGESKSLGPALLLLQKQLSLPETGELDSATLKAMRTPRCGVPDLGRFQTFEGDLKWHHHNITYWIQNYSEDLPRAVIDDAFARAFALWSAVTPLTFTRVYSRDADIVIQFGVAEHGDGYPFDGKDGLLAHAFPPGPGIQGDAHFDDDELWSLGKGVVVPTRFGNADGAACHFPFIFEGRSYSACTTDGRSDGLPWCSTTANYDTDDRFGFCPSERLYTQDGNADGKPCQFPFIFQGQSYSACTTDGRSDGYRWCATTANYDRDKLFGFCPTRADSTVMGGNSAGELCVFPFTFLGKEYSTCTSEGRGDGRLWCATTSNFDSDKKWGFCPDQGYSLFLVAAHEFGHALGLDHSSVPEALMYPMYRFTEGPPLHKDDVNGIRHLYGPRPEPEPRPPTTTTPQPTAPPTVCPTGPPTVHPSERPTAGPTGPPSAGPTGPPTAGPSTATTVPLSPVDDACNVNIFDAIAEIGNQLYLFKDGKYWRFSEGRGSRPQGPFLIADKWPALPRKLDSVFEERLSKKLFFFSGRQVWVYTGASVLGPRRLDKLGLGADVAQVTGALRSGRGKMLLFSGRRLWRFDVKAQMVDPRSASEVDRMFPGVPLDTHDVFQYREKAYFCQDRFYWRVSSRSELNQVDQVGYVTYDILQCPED

COc1ccc(S(=O)(=O)C2(C(=O)NO)CCN(Cc3ccc(Br)cc3)CC2)cc1
IC50 [1]: 10 nM
inhibition [2]: 71%
IC50 [3]: 2 nM
inhibition in vivo at 25 mg/kg [4]: 51%

COc1ccc(CN2CCC(C(=O)NO)(S(=O)(=O)c3ccc(Oc4ccc(Cl)cc4)cc3)CC2)cc1
IC50 [5]: 490 nM
inhibition in vivo at 25 mg/kg [6]: 93%
IC50 [7]: 492 nM

O=C(NO)C1(S(=O)(=O)c2ccc(Oc3ccc(Cl)cc3)cc2)CCNCC1
IC50 [5]: 1260 nM
IC50 [1]: 2 nM
IC50 [7]: 848 nM
IC50 [3]: 2 nM

CCCCOc1ccc(S(=O)(=O)C2(C(=O)NO)CCN(CCOc3ccccc3)CC2)cc1
IC50 [1]: 5 nM
inhibition in vivo at 25 mg/kg [8]: 29%

COc1ccc(S(=O)(=O)C2(C(=O)NO)CCN(Cc3ccc(Cl)c(Cl)c3)CC2)cc1
IC50 [1]: 6 nM
IC50 [3]: 2 nM
inhibition in vivo at 25 mg/kg [4]: 47%

CCCCOc1ccc(S(=O)(=O)C2(C(=O)NO)CCN(CC)CC2)cc1
inhibition in vivo at 10 mg/kg [9]: 34%
inhibition in vivo at 25 mg/kg [10]: 64%
inhibition [2]: 51%
IC50 [3]: 2 nM

CCCCOc1ccc(S(=O)(=O)C2(C(=O)NO)CCN(Cc3ccc(Cl)c(Cl)c3)CC2)cc1
inhibition in vivo at 25 mg/kg [11]: 14%
IC50 [1]: 20 nM
inhibition [2]: 57%
IC50 [3]: 5 nM

COc1ccc(S(=O)(=O)C2(C(=O)NO)CCN(CCc3ccccc3)CC2)cc1
IC50 [3]: 9 nM
inhibition in vivo at 25 mg/kg [12]: 68%

Cc1ccc(CN2CCC(C(=O)NO)(S(=O)(=O)c3ccc(OCc4ccc(Cl)cc4)cc3)CC2)cc1
IC50 [3]: 6 nM

COc1ccc(S(=O)(=O)C2(C(=O)NO)CCN(C3CCCCCCC3)CC2)cc1
inhibition in vivo at 25 mg/kg [13]: 71%
inhibition [2]: 22%

COc1ccc(CCN2CCC(C(=O)NO)(S(=O)(=O)c3ccc(OC)cc3)CC2)cc1
inhibition [2]: 53%
IC50 [3]: 2 nM
inhibition in vivo at 25 mg/kg [12]: 48%

COc1ccc(S(=O)(=O)C2(C(=O)NO)CCN(Cc3ccc4ccccc4c3)CC2)cc1
inhibition in vivo at 25 mg/kg [14]: 14%
inhibition in vivo at 25 mg/kg [4]: 62%

COc1ccc(S(=O)(=O)C2(C(=O)NO)CCN(Cc3ccc(F)cc3)CC2)cc1
IC50 [1]: 16 nM
inhibition in vivo at 25 mg/kg [15]: 83%
IC50 [3]: 2 nM

COc1ccc(S(=O)(=O)C2(C(=O)NO)CCN(Cc3ccccc3)CC2)cc1
IC50 [1]: 10 nM

COc1ccc(S(=O)(=O)C2(C(=O)NO)CCN(Cc3ccc(-c4ccccn4)cc3)CC2)cc1
inhibition in vivo at 25 mg/kg [11]: 78%
IC50 [1]: 6 nM

CCCCOc1ccc(S(=O)(=O)C2(C(=O)NO)CCOCC2)cc1
IC50 [5]: 1380 nM
IC50 [1]: 9.2 nM
IC50 [7]: 177 nM
IC50 [3]: 1.4 nM

COc1ccc(S(=O)(=O)C2(C(=O)NO)CCN(Cc3cccc(OC)c3)CC2)cc1
inhibition in vivo at 25 mg/kg [16]: 70%
IC50 [1]: 9 nM

O=C(NO)C1(CS(=O)(=O)c2ccc(Oc3ccc(Cl)cc3)cc2)CCOCC1 [CTS-1027]
inhibition in vivo at 5 mg/kg [17]: 20%
IC50 [5]: 233 nM
IC50 [7]: 176 nM
gross pathology score at 25 mg/kg [18]: 7.9 score

CCN1CCC(C(=O)NO)(S(=O)(=O)c2ccc(Oc3ccc(Cl)cc3)cc2)CC1
IC50 [1]: 1 nM
inhibition in vivo at 10 mg/kg [19]: 75%
inhibition in vivo at 25 mg/kg [20]: 90%
IC50 [3]: 1 nM

CCCCN1CCC(C(=O)NO)(S(=O)(=O)c2ccc(OC)cc2)CC1
inhibition in vivo at 25 mg/kg [15]: 56%
inhibition [21]: 56%
inhibition [2]: 15%

COc1ccc(S(=O)(=O)C2(C(=O)NO)CCN(CCCOc3ccccc3)CC2)cc1
inhibition [2]: 50%
inhibition in vivo at 25 mg/kg [22]: 28%
IC50 [3]: 4 nM

COc1ccc(S(=O)(=O)C2(C(=O)NO)CCN(Cc3ccc(-c4ccccc4)cc3)CC2)cc1
IC50 [5]: 1330 nM
IC50 [1]: 13 nM
inhibition in vivo at 25 mg/kg [23]: 29%
IC50 [7]: 610 nM
IC50 [3]: 3 nM

COc1ccc(S(=O)(=O)C2(C(=O)NO)CCN(C(C)(C)C)CC2)cc1
inhibition [21]: 59%
inhibition [2]: 9%

CCCCOc1ccc(S(=O)(=O)C2(C(=O)NO)CCN(Cc3ccc(OCCN4CCCCC4)cc3)CC2)cc1
inhibition in vivo at 25 mg/kg [24]: 98%
inhibition in vivo at 5 mg/kg [25]: 56%
inhibition in vivo at 10 mg/kg [26]: 67%
inhibition in vivo at 5 mg/kg [27]: 33%

COc1ccc(S(=O)(=O)C2(C(=O)NO)CCN(CC=C(C)C)CC2)cc1
inhibition in vivo at 25 mg/kg [23]: 57%
inhibition [2]: 49%

CCCCOc1ccc(S(=O)(=O)C2(C(=O)NO)CCN(Cc3cccc(OC)c3)CC2)cc1
IC50 [1]: 3 nM
inhibition in vivo at 25 mg/kg [28]: 82%

COc1ccc(S(=O)(=O)C2(C(=O)NO)CCN(Cc3ccc(OCCN4CCCCC4)cc3)CC2)cc1
inhibition in vivo at 25 mg/kg [29]: 56%
inhibition in vivo at 25 mg/kg [30]: 53%
IC50 [1]: 3 nM
IC50 [3]: 3 nM

COc1ccc(S(=O)(=O)C2(C(=O)NO)CCN(CCOc3ccccc3)CC2)cc1
IC50 [1]: 26 nM
IC50 [3]: 3 nM
inhibition in vivo at 25 mg/kg [8]: 6%

CC(C)CCOc1ccc(S(=O)(=O)C2(C(=O)NO)CCN(Cc3ccccc3)CC2)cc1
inhibition in vivo at 25 mg/kg [11]: 80%
IC50 [1]: 4 nM
inhibition in vivo at 10 mg/kg [31]: 34%
IC50 [3]: 2 nM
